Measurements published in article PMC8200842 (The Journal of General Physiology, 2021).
Values joined by “and” are separate entries in the source; they are usually repeats but may differ in a detail not shown here. Equal entries are not always repeated. Where two headings read alike, the source gives them in different places. Marks after values point to notes of the source that are not given here.

Legend:
Format in all cases: binding
MelBSt = MelBSt (Salmonella typhimurium, UniProt P30878); settings: for ΔΔH: from 15°C to 30°C
WT MelBSt = WT MelBSt (Salmonella typhimurium, UniProt P30878); test: Thermal denaturation by CD spectroscopy; settings: for 10% unfolding / 50% unfolding (Tm) / 90% unfolding: WT MelBSt 10 µM, component at 50 mM in CD buffer, ellipticity at 210 nm; for ΔTm / denaturation completed faster than in the absence of salt: WT MelBSt; for ΔTm: difference in Tm compared with apo; for denaturation completed faster than in the absence of salt: above 60°C, nonspecific salt effect
Method in brief: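 Samples sat in a 1-mm cuvette. Ellipticity at 210 nm was recorded from 25–80°C at 1°C intervals, ramping 1°C/min, and expressed as percent unfolded. Tm is the half-maximal ellipticity decrease by curve fitting. Data are SEM; unpaired t test, P<0.05.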

D55C MelBSt mutant = D55C MelBSt mutant (Salmonella typhimurium, UniProt P30878, D55C); test: Thermal denaturation by CD spectroscopy; settings: D55C MelBSt 10 µM, component at 50 mM in CD buffer, ellipticity at 210 nm
[1] = MelBSt with 100 mM NaCl (MelBSt/Na^+ binary complex), 15°C
[2] = MelBSt with 100 mM NaCl (MelBSt/Na^+ binary complex), 20°C
[3] = MelBSt with 100 mM NaCl (MelBSt/Na^+ binary complex), 25°C
[4] = MelBSt with 100 mM NaCl (MelBSt/Na^+ binary complex), 30°C
[5] = MelBSt with 100 mM NaCl (MelBSt/Na^+ binary complex), 35°C
[6] = apo MelBSt, range over 15°C, 20°C, 25°C and 30°C
[7] = binding to MelBSt/Na^+ binary complex
[8] = MelBSt with 50 mM melibiose (MelBSt/Mel binary complex), 15°C
[9] = MelBSt with 50 mM melibiose (MelBSt/Mel binary complex), 20°C
[10] = MelBSt with 50 mM melibiose (MelBSt/Mel binary complex), 25°C
[11] = MelBSt with 50 mM melibiose (MelBSt/Mel binary complex), 30°C
[12] = binding to MelBSt/Mel binary complex

With `OC[C@H]1O[C@H](OCC2O[C@@H](O)[C@H](O)[C@@H](O)[C@@H]2O)[C@H](O)[C@@H](O)[C@H]1O` (stereo partly shown) [Mel, melibiose] the “Entropy change (−TΔS)” value (MelBSt; [1]) was -2.3 ± 0.16 kcal/mol, the “Free energy change (ΔG)” value (MelBSt; [1]) was -3.927 ± 0.0072 kcal/mol and the Kd (MelBSt; [1]) was 1.05 ± 0.01 mM. The ΔH (MelBSt; [1]) was -1.54 ± 0.103 kcal/mol, the “Entropy change (−TΔS)” value (MelBSt; [2]) was -1.76 ± 0.237 kcal/mol and the “Free energy change (ΔG)” value (MelBSt; [2]) was -4.085 ± 0.0956 kcal/mol. The Kd (MelBSt; [2]) was 0.95 ± 0.13 mM, the ΔH (MelBSt; [2]) was -2.32 ± 0.141 kcal/mol and the “Entropy change (−TΔS)” value (MelBSt; [3]) was -1.14 ± 0.0621 kcal/mol. For the same compound, the “Free energy change (ΔG)” value (MelBSt; [3]) was -3.994 ± 0.0072 kcal/mol, the Kd (MelBSt; [3]) was 1.18 ± 0.01 mM and the ΔH (MelBSt; [3]) was -2.861 ± 0.055 kcal/mol. The “Entropy change (−TΔS)” value (MelBSt; [4]) was -0.712 ± 0.0741 kcal/mol, the “Free energy change (ΔG)” value (MelBSt; [4]) was -3.956 ± 0.017 kcal/mol and the Kd (MelBSt; [4]) was 1.41 ± 0.04 mM. The ΔH (MelBSt; [4]) was -3.243 ± 0.0574 kcal/mol, the “Entropy change (−TΔS)” value (MelBSt; [5]) was -0.261 ± 0.055 kcal/mol and the “Free energy change (ΔG)” value (MelBSt; [5]) was -3.879 ± 0.0478 kcal/mol. For the same compound, the Kd (MelBSt; [5]) was 1.78 ± 0.14 mM, the ΔH (MelBSt; [5]) was -3.623 ± 0.105 kcal/mol and the “Entropy change (−TΔS)” value (MelBSt; apo MelBSt (main buffer), 15°C) was 3.499 ± 1.03 kcal/mol. The “Free energy change (ΔG)” value (MelBSt; apo MelBSt (main buffer), 15°C) was -2.694 ± 0.0645 kcal/mol, the Kd (MelBSt; apo MelBSt (main buffer), 15°C) was 9.15 ± 1.06 mM and the ΔH (MelBSt; apo MelBSt (main buffer), 15°C) was -6.193 ± 1.09 kcal/mol. The ΔH (MelBSt; apo MelBSt (main buffer), 15°C, listed as melibiose) was -6.193 kcal/mol, the “Entropy change (−TΔS)” value (MelBSt; apo MelBSt (main buffer), 20°C) was 2.849 ± 1.19 kcal/mol and the “Free energy change (ΔG)” value (MelBSt; apo MelBSt (main buffer), 20°C) was -2.71 ± 0.0621 kcal/mol. The Kd (MelBSt; apo MelBSt (main buffer), 20°C) was 9.59 ± 1.01 mM, the ΔH (MelBSt; apo MelBSt (main buffer), 20°C) was -5.559 ± 1.25 kcal/mol and the “Entropy change (−TΔS)” value (MelBSt; apo MelBSt (main buffer), 25°C) was 2 ± 1.6 kcal/mol. For the same compound, the “Free energy change (ΔG)” value (MelBSt; apo MelBSt (main buffer), 25°C) was -2.698 ± 0.139 kcal/mol, the Kd (MelBSt; apo MelBSt (main buffer), 25°C) was 10.8 ± 2.49 mM and the ΔH (MelBSt; apo MelBSt (main buffer), 25°C) was -4.694 ± 1.47 kcal/mol. The “Entropy change (−TΔS)” value (MelBSt; apo MelBSt (main buffer), 30°C) was 1.34 ± 1.35 kcal/mol, the “Free energy change (ΔG)” value (MelBSt; apo MelBSt (main buffer), 30°C) was -2.584 ± 0.0526 kcal/mol and the Kd (MelBSt; apo MelBSt (main buffer), 30°C) was 13.8 ± 1.18 mM. For the same compound, the ΔH (MelBSt; apo MelBSt (main buffer), 30°C) was -3.92 ± 1.3 kcal/mol, the ΔH (MelBSt; apo MelBSt (main buffer), 30°C, listed as melibiose) was -3.92 kcal/mol and the ΔΔH (MelBSt; apo MelBSt) was ~2.39 kcal/mol. The Kd (MelBSt; [6]) was 9 to 13 mM, the “binding free energy ΔG” value (MelBSt; [6]) was -2.694 to -2.584 kcal/mol and the “−ΔSConf” value (MelBSt; [7]) was 59.86 J/mol·K. The “−ΔSMix” value (MelBSt; [7]) was 33.00 J/mol·K, the “−ΔSSolv” value (MelBSt; [7]) was −108.78 J/mol·K and the “−ΔSSum at °25 C” value (MelBSt; [7]) was −15.92 J/mol·K. The “−ΔSConf” value (MelBSt; binding to apo MelBSt) was −169.20 J/mol·K, the “−ΔSMix” value (MelBSt; binding to apo MelBSt) was 33.00 J/mol·K and the “−ΔSSolv” value (MelBSt; binding to apo MelBSt) was 164.61 J/mol·K. For the same compound, the “−ΔSSum at °25 C” value (MelBSt; binding to apo MelBSt) was 28.41 J/mol·K, the ΔCp (MelBSt; binding to apo MelBSt, slope of ΔH versus temperature 15-30°C) was 643.01 ± 26.92 J/mol·K and the 10% unfolding (WT MelBSt) was 45.95 ± 0.47 °C. For the same compound, the “50% unfolding (Tm)” value (WT MelBSt) was 54.07 ± 0.07 °C, the 90% unfolding (WT MelBSt) was 64.24 ± 0.42 °C and the ΔTm (WT MelBSt) was 0.78 (<0.05) °C. For the same compound, the “50% unfolding (Tm)” value (D55C MelBSt mutant) was >80 °C.
With `[K+]` [K^+] the 10% unfolding (WT MelBSt) was 46.06 ± 0.02 °C, the “50% unfolding (Tm)” value (WT MelBSt) was 53.34 ± 0.04 °C and the 90% unfolding (WT MelBSt) was 59.94 ± 0.69 °C. The “denaturation completed faster than in the absence of salt” value (WT MelBSt) was 4–5 °C, the ΔTm (WT MelBSt) was 0.05 ^d (>0.05 ^e) °C and the 10% unfolding (D55C MelBSt mutant) was 46.51 ± 0.71 °C. For the same compound, the “50% unfolding (Tm)” value (D55C MelBSt mutant) was 56.15 ± 0.16 °C and the 90% unfolding (D55C MelBSt mutant) was 65.07 ± 0.06 °C.
For `[Na+]` [Na^+], the “Entropy change (−TΔS)” value (MelBSt; [8]) was -3.009 ± 0.0621 kcal/mol, the “Free energy change (ΔG)” value (MelBSt; [8]) was -5.566 ± 0.0478 kcal/mol and the Kd (MelBSt; [8]) was 0.06 ± 0.01 mM. The ΔH (MelBSt; [8]) was -2.557 ± 0.014 kcal/mol, the “Entropy change (−TΔS)” value (MelBSt; [9]) was -1.94 ± 0.0072 kcal/mol and the “Free energy change (ΔG)” value (MelBSt; [9]) was -5.554 ± 0.0406 kcal/mol. For the same compound, the Kd (MelBSt; [9]) was 0.07 ± 0.01 mM, the ΔH (MelBSt; [9]) was -3.619 ± 0.0359 kcal/mol and the “Entropy change (−TΔS)” value (MelBSt; [10]) was -0.913 ± 0.0072 kcal/mol. For the same compound, the “Free energy change (ΔG)” value (MelBSt; [10]) was -5.39 ± 0.196 kcal/mol, the Kd (MelBSt; [10]) was 0.12 ± 0.04 mM and the ΔH (MelBSt; [10]) was -4.479 ± 0.191 kcal/mol. For the same compound, the “Free energy change (ΔG)” value (MelBSt; [11]) was -5.485 ± 0.177 kcal/mol, the Kd (MelBSt; [11]) was 0.12 ± 0.03 mM and the ΔH (MelBSt; [11]) was -5.299 ± 0.124 kcal/mol. The “difference in apo MelBSt binding affinities between Na^+ and melibiose” value (MelBSt; apo MelBSt) was “at least 20 fold”, the “Entropy change (−TΔS)” value (MelBSt; apo MelBSt (main buffer), 15°C) was 4.197 ± 0.311 kcal/mol and the “Free energy change (ΔG)” value (MelBSt; apo MelBSt (main buffer), 15°C) was -4.345 ± 0.0932 kcal/mol. The Kd (MelBSt; apo MelBSt (main buffer), 15°C) was 0.51 ± 0.08 mM, the ΔH (MelBSt; apo MelBSt (main buffer), 15°C) was -8.544 kcal/mol and -8.544 ± 0.215 kcal/mol and the “Entropy change (−TΔS)” value (MelBSt; apo MelBSt (main buffer), 20°C) was 2.404 ± 0.0048 kcal/mol. For the same compound, the “Free energy change (ΔG)” value (MelBSt; apo MelBSt (main buffer), 20°C) was -4.333 ± 0.117 kcal/mol, the Kd (MelBSt; apo MelBSt (main buffer), 20°C) was 0.6 ± 0.1 mM and the ΔH (MelBSt; apo MelBSt (main buffer), 20°C) was -6.74 ± 0.103 kcal/mol. The “Entropy change (−TΔS)” value (MelBSt; apo MelBSt (main buffer), 25°C) was 0.872 ± 0.0741 kcal/mol, the “Free energy change (ΔG)” value (MelBSt; apo MelBSt (main buffer), 25°C) was -4.412 ± 0.1 kcal/mol and the Kd (MelBSt; apo MelBSt (main buffer), 25°C) was 0.59 ± 0.12 mM. The ΔH (MelBSt; apo MelBSt (main buffer), 25°C) was -5.284 ± 0.191 kcal/mol, the “Entropy change (−TΔS)” value (MelBSt; apo MelBSt (main buffer), 30°C) was -0.473 ± 0.387 kcal/mol and the “Free energy change (ΔG)” value (MelBSt; apo MelBSt (main buffer), 30°C) was -4.302 ± 0.0526 kcal/mol. For the same compound, the Kd (MelBSt; apo MelBSt (main buffer), 30°C) was 0.79 ± 0.07 mM, the ΔH (MelBSt; apo MelBSt (main buffer), 30°C) was -3.829 kcal/mol and -3.829 ± 0.335 kcal/mol and the ΔΔH (MelBSt; apo MelBSt) was ~4.78 kcal/mol. The “−ΔSConf” value (MelBSt; [12]) was 148.74 J/mol·K, the “−ΔSMix” value (MelBSt; [12]) was 33.00 J/mol·K and the “−ΔSSolv” value (MelBSt; [12]) was −194.56 J/mol·K. The “−ΔSSum at °25 C” value (MelBSt; [12]) was −12.82 J/mol·K, the “−ΔSConf” value (MelBSt; binding to apo MelBSt) was −354.89 J/mol·K and the “−ΔSMix” value (MelBSt; binding to apo MelBSt) was 33.00 J/mol·K. The “−ΔSSolv” value (MelBSt; binding to apo MelBSt) was 334.13 J/mol·K, the “−ΔSSum at °25 C” value (MelBSt; binding to apo MelBSt) was 12.24 J/mol·K and the 10% unfolding (WT MelBSt) was 49.07 ± 0.28 °C. The “50% unfolding (Tm)” value (WT MelBSt) was 54.83 ± 0.03 °C, the 90% unfolding (WT MelBSt) was 60.06 ± 0.29 °C and the “denaturation completed faster than in the absence of salt” value (WT MelBSt) was 4–5 °C. For the same compound, the ΔTm (WT MelBSt) was 1.54 (<0.05) °C, the 10% unfolding (D55C MelBSt mutant) was 46.35 ± 0.25 °C and the “50% unfolding (Tm)” value (D55C MelBSt mutant) was 56.75 ± 0.25 °C. It also gave a 90% unfolding (D55C MelBSt mutant) of 66.51 ± 0.31 °C.
